# Most compounds without a hit are left out; they make up all but 3.1% or so of the library.
# KCNQ1 inh: human KCNQ1 channel inhibition | P51787 | CHO-K1 KCNQ1, FluxOR thallium flux fluorescence; active compounds read high | B-score at 10 µM | 310,000 tested, 1.3% active | AID 2642;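 active means compounds whose thallium flux B-score, printed positive for inhibition, exceeds three library SD while starting fluorescence stays within three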;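 further: channel opened by potassium depolarization with thallium stimulus after 20 min compound exposure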
# Target sequence (P51787 whole entry, looked up): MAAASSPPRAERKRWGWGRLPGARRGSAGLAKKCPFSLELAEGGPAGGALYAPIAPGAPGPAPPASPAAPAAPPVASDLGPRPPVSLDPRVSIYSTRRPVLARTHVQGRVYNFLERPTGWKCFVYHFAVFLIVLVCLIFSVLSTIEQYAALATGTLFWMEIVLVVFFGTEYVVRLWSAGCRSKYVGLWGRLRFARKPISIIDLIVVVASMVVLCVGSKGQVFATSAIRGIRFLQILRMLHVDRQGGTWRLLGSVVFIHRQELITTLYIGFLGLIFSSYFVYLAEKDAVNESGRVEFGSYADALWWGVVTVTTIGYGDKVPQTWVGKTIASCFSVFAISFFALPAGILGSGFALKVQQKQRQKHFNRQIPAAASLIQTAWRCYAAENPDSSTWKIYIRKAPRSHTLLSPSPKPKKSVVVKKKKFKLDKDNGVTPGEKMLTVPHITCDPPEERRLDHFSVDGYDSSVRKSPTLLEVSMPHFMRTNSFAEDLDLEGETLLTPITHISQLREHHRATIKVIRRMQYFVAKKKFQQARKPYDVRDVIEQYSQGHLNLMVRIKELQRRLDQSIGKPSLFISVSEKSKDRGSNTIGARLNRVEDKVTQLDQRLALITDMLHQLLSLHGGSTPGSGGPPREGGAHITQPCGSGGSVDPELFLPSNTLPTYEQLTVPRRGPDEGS
# KCNQ1 act: potentiates or activates the human KCNQ1 potassium channel; P51787; CHO-K1 KCNQ1, thallium flux FluxOR fluorescence; active compounds read high; B-score at 10 µM; 310,000 tested, 0.35% active; AID 2648;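 active means fluorescence ratio B-score, a plate-corrected score, at least three library SD, with initial intensity B-score within 5 SD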
#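 Test system: CHO-K1 cells stably expressing KCNQ1 / Medium: assay buffer / Also added: depolarizing K+/Tl+ stimulus, K2SO4 and Tl2SO4 each 12.5 mM in 5x stock / Incubation: 90 min dye loading and 20 min compound exposure, both at room temperature / Signal: thallium influx via FluxOR fluorescence, kinetic imaging / Evaluation: B score of baseline-normalized fluorescence ratio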
# hERG rescue: shields human hERG channel from block by proarrhythmic agents | Q12809 | CHO-hERG, FluxOR thallium flux, dofetilide IC70 present | activation (rescue from dofetilide block), less the hit threshold, % at 10 µM | 310,000 tested, 0.51% active;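 active means activation above the mean of controls blocked by dofetilide plus 5 SD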;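 further: thallium influx through hERG after potassium depolarization seen as dye fluorescence rise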
# KCNK9 block: inhibitors of human KCNK9 two-pore domain potassium channel; HEK293 KCNK9, FluxOR thallium flux fluorescence; active compounds read low; AID 488922; 310,000 tested, 1.2% active; B-score at 10 µM;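 active means ratio B-score over 3 SD below the library mean, with starting fluorescence within 5 SD of its mean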;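 further: negative B-score means less thallium flux so channel inhibition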
# KCNK3 block: human KCNK3 channel inhibition, primary screen. O14649. CHO-KCNK3 thallium flux, FluxOR fluorescence; active compounds read low. B-score at 10 µM. 340,000 tested, 0.84% active. AID 602410;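 active means B-score under library mean minus 4 SD, starting fluorescence ratio at most library mean plus 5 SD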;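 further: more negative B-score means stronger inhibition of thallium flux through KCNK3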
# KCNK9 inh conf: human KCNK9 inhibitor confirmation; shares compounds with KCNK9 block; HEK293 KCNK9 cells, FluxOR thallium flux fluorescence; inhibition, % at 10 µM; 4,900 tested, 43% active;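 active means thallium signal inhibited by more than 5 SD of the compound-free buffer control wells, on both duplicate plates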;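 further: 0% = assay buffer control wells without compound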
# Kir21 sel: selectivity of KCNK9 modulators against mouse Kir2.1 | shares compounds with KCNK9 block | Kir2.1 cells, FluxOR thallium flux fluorescence | inhibition, % at 10 µM | 4,900 tested, 4% active;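 active means thallium signal drop more than 5 SD beyond the mean of the no-compound control wells, seen in both duplicate plates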;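 further: signal is fluorescence rise after thallium addition divided by baseline fluorescence; plate controls were assay buffer only for no effect and full block by chlorpromazine control for full effect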
# KCNK9 uninduced: second check of KCNK9 modulator effects in non-induced HEK293 cells. shares compounds with KCNK9 block. FluxOR thallium flux. inhibition, % at 10 µM. 4,900 tested, 40% active;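 active means thallium signal drop beyond 5 SD of the untreated control mean, on both duplicate plates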;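 further: plate controls were buffer only IC0 wells for no effect and SID17386958 at its maximal inhibitory level for full effect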
# KCNK3 confirm: confirmation of human KCNK3 two-pore domain potassium channel inhibitors. shares compounds with KCNK3 block. CHO-KCNK3 thallium flux, FluxOR fluorescence; 0% buffer, 100% carvedilol maximal block. ratio percent of control, % at 10 µM. 2,400 tested, 99% active. AID 651638;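 active means ratio percent of control, averaged over triplicates, above buffer control mean plus 5 SD, cut at about 64% in these data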;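 further: ratio is the fluorescence rise from min to max over baseline after thallium stimulus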
# KCNK3 uninduced: counter-screen for KCNK3 inhibitors: effect in non-induced cells. shares compounds with KCNK3 block. non-induced KCNK3 parental cells, FluxOR thallium flux; active compounds read low. thallium flux ratio (lower = more inhibition) at 10 µM. 2,400 tested, 40% active. AID 651747;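 active means thallium flux ratio, averaged over three wells, more than 5 SD below the buffer control mean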;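 further: host cells are CHO cells without KCNK3 induction; ratio is peak minus trough fluorescence over baseline then normalized to buffer controls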
# Numbers without * were called inactive; i = inactive; . = no result given.
SMILES,KCNQ1 inh,KCNQ1 act,hERG rescue,KCNK9 block,KCNK3 block,KCNK9 inh conf,Kir21 sel,KCNK9 uninduced,KCNK3 confirm,KCNK3 uninduced
Cc1nc(NCCc2ccccc2)c2oc3ccccc3c2n1,i,i,-30,-13*,-10*,56%*,i,i,131*,0.12*
Cc1cccc(-c2ncc(CN3CCN(CC(C)C)C(CCO)C3)cn2)c1 (centres undefined),i,i,-16,i,i,i,i,i,.,.
COc1ccc(C)cc1NC(=O)c1cccc(C(=O)Nc2cc(C)ccc2OC)n1,i,i,-8,-16*,i,61%*,i,32%*,107*,i
Cc1cc(C)c(S(=O)(=O)N2CCCC2)c(C)c1,i,i,-4,i,i,.,.,.,.,.
O=C(c1ccco1)N1CCC(c2nc(-c3ccccc3Cl)no2)CC1,i,i,-6,i,i,.,.,.,.,.
COc1ccc(NC(=O)c2sccc2SCc2cccc(C(F)(F)F)c2)cc1,i,i,-5,-16*,-9.1*,54%*,34%*,40%*,118*,i
COc1ccccc1C(=O)Nc1ccc(S(=O)(=O)N(C)c2ccccc2)cc1,i,i,-2,-9.1*,-9.3*,48%*,i,i,106*,i
CC(=O)Nc1ccc(-c2csc(NC(=O)CC(NC(C)=O)c3ccccc3)n2)cc1 (centres undefined),i,i,-10,i,i,.,.,.,.,.
Fc1ccc(-c2csc3ncnc(N4CCN(c5ccccc5)CC4)c23)cc1,i,i,-6,-13*,-10*,i,i,30%*,117*,i
CCC(C(=O)O/N=C(\N)c1cccc(C)c1)c1ccccc1 (centres undefined),i,i,-13,-9.3*,-15*,34%*,i,24%*,127*,0.15*
CCN(C(=O)CN1C(=O)COc2ccc(S(=O)(=O)N3CCCCCC3)cc21)c1cccc(C)c1,i,i,-11,-12*,-8.8*,44%*,i,24%*,120*,i
Cc1cccc(-c2nnc(-c3cccc(NC(=O)Cc4cccs4)c3)o2)c1,i,i,0,-17*,-16*,54%*,i,30%*,148*,0.14*
N=C1S/C(=C\c2ccco2)C(=O)N1c1ccc2c(c1)OCO2,i,i,-10,i,i,.,.,.,.,.
O=C(CN(C(=O)c1csnn1)c1cccc(C(F)(F)F)c1)NC1CCCC1,i,i,-8,i,i,.,.,.,.,.
O=c1c2ccccc2nc(SCc2ccccc2)n1Cc1ccco1,i,i,-12,-12*,-11*,62%*,i,43%*,104*,i
CC1(C)CC(N2CCN(Cc3ccccc3)CC2)=CC(=[N+]2CCCCC2)C1,i,i,-12,i,i,.,.,.,.,.
O=C(OCC(=O)N1N=C(c2ccc(Cl)cc2)CC1c1ccco1)c1cccnc1 (centres undefined),.,.,.,.,i,.,.,.,.,.
CCCCOC1(c2ccccc2)OC(=O)c2ccccc21 (centres undefined),i,i,-9,-16*,i,54%*,i,52%*,101*,i
CC(C)(C)c1ccc(/C=C/C(=O)N2CCc3ccccc3C2)cc1,13*,i,-4,i,-11*,i,i,26%*,124*,0.15*

# Assay outcomes as filed in PubChem BioAssay.
